The results in this text go back to ChEMBL document CHEMBL1134271 (J Med Chem, 2001).

Series [1] concerns the target T1, Endothelin-1 receptor (Rattus norvegicus, UniProt P26684).
T1 sequence (P26684 whole entry): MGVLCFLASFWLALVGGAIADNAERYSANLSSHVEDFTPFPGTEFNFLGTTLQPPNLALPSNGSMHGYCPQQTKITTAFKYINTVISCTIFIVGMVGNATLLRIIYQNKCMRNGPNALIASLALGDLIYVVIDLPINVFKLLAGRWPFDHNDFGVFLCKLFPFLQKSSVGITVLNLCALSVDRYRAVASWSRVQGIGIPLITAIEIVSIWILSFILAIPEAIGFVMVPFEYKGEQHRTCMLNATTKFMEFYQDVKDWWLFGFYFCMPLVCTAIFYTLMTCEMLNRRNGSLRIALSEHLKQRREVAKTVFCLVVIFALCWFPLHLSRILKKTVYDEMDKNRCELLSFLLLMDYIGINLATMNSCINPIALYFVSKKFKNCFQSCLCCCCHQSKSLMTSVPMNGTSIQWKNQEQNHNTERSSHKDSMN
The series can be described thus: Binding affinity against endothelin A receptor in MMQ cells in rat. It counts as cell-based.

The target of series [2] is T2, Endothelin receptor type B (Homo sapiens, UniProt P24530).
T2 sequence (P24530 whole entry): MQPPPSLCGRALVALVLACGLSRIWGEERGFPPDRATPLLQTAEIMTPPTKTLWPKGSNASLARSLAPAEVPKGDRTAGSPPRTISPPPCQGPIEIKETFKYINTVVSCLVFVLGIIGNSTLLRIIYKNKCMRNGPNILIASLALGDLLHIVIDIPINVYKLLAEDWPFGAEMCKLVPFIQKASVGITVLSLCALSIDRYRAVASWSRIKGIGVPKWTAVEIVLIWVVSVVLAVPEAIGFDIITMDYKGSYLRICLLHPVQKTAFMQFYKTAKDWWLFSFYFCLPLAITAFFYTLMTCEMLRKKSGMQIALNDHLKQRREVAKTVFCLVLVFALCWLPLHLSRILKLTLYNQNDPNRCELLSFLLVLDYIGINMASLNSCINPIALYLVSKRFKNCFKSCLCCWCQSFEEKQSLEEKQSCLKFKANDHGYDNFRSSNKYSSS
The series can be described thus: Binding affinity against human endothelin B receptor in CHO cells. It counts as cell-based. Summed up:
(§1)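 Human ET-A and ET-B receptors expressed in CHO cells, run as a second binding assay alongside the rat/porcine screen. IC50 was derived from radioligand displacement: [125I]ET-1 for ET-A and [125I]ET-3 for ET-B.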

The nature of series [3]: Compound was evaluated for pharmacokinetic data, Cmax. It counts as ADME, organism-based. As to conditions: in vivo. Summed up: (§2)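 Rats (n = 3) were given 10 mg/kg by oral gavage. Plasma drug concentration was followed over time and compared with the intravenous time course. Oral half-life, Cmax, AUC and oral bioavailability were derived from these profiles.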
A short description of series [4]: (§3) Compound was evaluated for bioavailability. As to conditions: eutheria, in vivo. It counts as ADME, organism-based. The method, boiled down:
as §2

Series [5] in a line: Compound was evaluated for pharmacokinetic data, area under curve (AUC). It counts as ADME. The method, boiled down: as §2
Series [6] can be described thus: Compound was evaluated for half life period when administered orally. The format is ADME, organism-based. The conditions noted are these: in vivo, po. Summed up: as §2
A short description of series [7]: Compound was evaluated for half life period when administered intravenously. The conditions noted are these: in vivo, iv. It counts as ADME, organism-based. Summed up:
(§4)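 Rats were dosed by intravenous injection at 5 mg/kg. Plasma drug levels were followed over time, and half-life was derived from the iv time course.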

Series [8] is described as follows: Compound was evaluated for half-life period when administered intravenously. The format is ADME, organism-based. As to conditions: in vivo, iv. Summed up: as §4
Series [9] deals with T3, Endothelin-1 receptor (Homo sapiens, UniProt P25101).
T3 sequence (P25101 whole entry): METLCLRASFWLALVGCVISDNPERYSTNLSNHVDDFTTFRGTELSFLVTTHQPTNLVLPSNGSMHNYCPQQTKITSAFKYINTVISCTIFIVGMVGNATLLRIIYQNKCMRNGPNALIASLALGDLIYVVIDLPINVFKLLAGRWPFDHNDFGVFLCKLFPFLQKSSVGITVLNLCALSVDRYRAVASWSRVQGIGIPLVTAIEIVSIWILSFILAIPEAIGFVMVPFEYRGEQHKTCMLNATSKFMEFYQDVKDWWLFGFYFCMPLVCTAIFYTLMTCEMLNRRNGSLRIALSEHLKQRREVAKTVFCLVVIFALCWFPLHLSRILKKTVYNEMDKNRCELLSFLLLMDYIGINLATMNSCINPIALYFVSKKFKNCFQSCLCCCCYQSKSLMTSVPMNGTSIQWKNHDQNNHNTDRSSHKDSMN
The series can be described thus: Binding affinity against human Endothelin A receptor. Summed up:
as §1

A short description of series [10]: as §3. It counts as ADME, organism-based. The conditions noted are these: eutheria, in vivo. The method, boiled down:
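Rats received the drug by intravenous injection (5 mg/kg) and by oral gavage (10 mg/kg), three rats per route. Plasma drug levels were followed over time. Oral bioavailability (F) was derived by comparing plasma exposure after oral dosing with that after iv dosing.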
This is another data set of the same source.

Molecules are shown by their SMILES. pIC50, pKi: −log10 of the molar value.

For `CCCCN(CCCC)C(=O)CN1C[C@H](c2ccc3occc3c2)[C@@H](C(=O)O)[C@@H]1c1ccc(OC)cc1`, at Endothelin-1 receptor [1], the negative logarithm of the IC50 (pIC50) (as a rule, the negative decadic logarithm of the IC50, by convention in mol/L) is 9.32.
Compound `CCCCN(CCCC)C(=O)CN1C[C@H](c2ccc3c(c2)OCCO3)[C@@H](C(=O)O)[C@@H]1c1ccc(OC)cc1` gave a negative-log IC50 (pIC50) at Endothelin-1 receptor [1] of 9.07.
Compound `CCCCN(CCCC)C(=O)CN1C[C@H](c2ccc3c(c2)OCO3)[C@@H](C(=O)O)[C@@H]1c1ccc(CCC)cc1` had a pIC50 on Endothelin-1 receptor [1] of 8.97.
`CCCCN(CCCC)C(=O)CN1C[C@H](c2ccc3c(c2)CCO3)[C@@H](C(=O)O)[C@@H]1c1ccc(C)cc1` had a pIC50 at Endothelin-1 receptor [1] of 9.11.
Regarding `CCCCN(CCCC)C(=O)CN1C[C@H](c2ccc3c(c2)OCCO3)[C@@H](C(=O)O)[C@@H]1c1ccc(CC)c(F)c1`, in [2], the pIC50 is 6.02.
Consider `CCCCN(CCCC)C(=O)CN1C[C@H](c2ccc3c(c2)OCCO3)[C@@H](C(=O)O)[C@@H]1c1ccc(CC)cc1`, for which the pIC50 at Endothelin-1 receptor [1] was 8.28.
In turn, `CCCCN(CCCC)C(=O)CN1C[C@H](c2ccc3c(c2)OCO3)[C@@H](C(=O)O)[C@@H]1c1ccc(OC)c(OC)c1` showed a negative logarithm of the IC50 (pIC50) at Endothelin-1 receptor [1] of 9.96.
The compound `CCCCN(CCCC)C(=O)CN1C[C@H](c2ccc3c(c2)CCO3)[C@@H](C(=O)O)[C@@H]1c1ccc(CC)cc1` showed a negative-log IC50 (pIC50) on Endothelin-1 receptor [1] of 9.04.
At Endothelin-1 receptor [1], `CCCCN(CCCC)C(=O)CN1C[C@H](c2ccc3c(c2)OCC3)[C@@H](C(=O)O)[C@@H]1c1ccc(OC)cc1` gave a pIC50 of 8.92.
On the same count and under the same terms, next, `CCCCN(CCCC)C(=O)CN1C[C@H](c2ccc3c(c2)OCO3)[C@@H](C(=O)O)[C@@H]1c1ccc(C)cc1`: 9.92.
In the case of `CCCCN(CCCC)C(=O)CN1C[C@H](c2ccc3c(c2)CCO3)[C@@H](C(=O)O)[C@@H]1c1ccc(CC)c(F)c1`, in series [2], the negative logarithm of the IC50 (pIC50) was 5.52.
Turning to `CCCCN(CCCC)C(=O)CN1C[C@H](c2ccc3c(c2)OCO3)[C@@H](C(=O)O)[C@@H]1c1ccc(OC)c(F)c1`, the negative logarithm of the IC50 (pIC50) on Endothelin-1 receptor [1] was 10.15.
The same measure, in the same setting: next, `CCCCN(CCCC)C(=O)CN1C[C@H](c2ccc3c(c2)OCO3)[C@@H](C(=O)O)[C@@H]1c1ccc(C(F)(F)F)cc1`: 8.48; `CCCCN(CCCC)C(=O)CN1C[C@H](c2ccc3c(c2)OCO3)[C@@H](C(=O)O)[C@@H]1c1ccc(F)c(F)c1`: 8.86; `CCCCN(CCCC)C(=O)CN1C[C@H](c2ccc3c(c2)OCO3)[C@@H](C(=O)O)[C@@H]1c1ccc(CC)cc1`: 9.77.
On to `CCCCN(CCCC)C(=O)CN1C[C@H](c2ccc3c(c2)OCO3)[C@@H](C(=O)O)[C@@H]1c1ccc(OC)cc1`, for which the highest concentration (Cmax) (as a rule, the maximum level reached in the sampled fluid or tissue) in [3] (read-out: Cmax) was 3440 ng/mL. Further, in [4] (read-out: Bioavailability), the bioavailability – broadly, dose-corrected exposure relative to a reference, in per cent – stood at 60.2%. For the same compound, the AUC (commonly concentration integrated over time) in series [5] was found to be 7360 ng·h/mL. The half-life (as a rule, how long it takes for the measured level to halve) in series [6] is 6.2 h.
For `CCCCN(CCCC)C(=O)CN1C[C@H](c2ccc3c(c2)CCO3)[C@@H](C(=O)O)[C@@H]1c1ccc(C)c(F)c1` (stereo in doubt; 8), the Cmax in series [3] (read-out: Cmax) was determined as 930 ng/mL. The bioavailability in [4] (read-out: Bioavailability) is 65.6%. In addition, the figures for the half-life in series [7] and in series [6] were 4.7 h and 5.8 h, respectively. In [5], this compound gave an AUC of 9400 ng·h/mL. This compound had a pIC50 in series [2] of 5.36.
For `CCCCN(CCCC)C(=O)CN1C[C@H](c2ccc3c(c2)CCO3)[C@@H](C(=O)O)[C@@H]1c1ccc(C)c(F)c1` (stereo in doubt; 8a), in [3], the Cmax stood at 1840 ng/mL. Moreover, the bioavailability in [4] was determined as 71.7%. This compound gave a half-life in series [8] of 2.1 h. In series [5], this compound displayed an AUC of 12500 ng·h/mL. In series [2], this compound showed a pIC50 of 5.21. For the same compound, at Endothelin-1 receptor [9], the pKi (as a rule, the negative decadic logarithm of the Ki, by convention in mol/L) is 10.41. Moreover, the T1/2 in series [6] turned out to be 4.7 h.
As for `CCCCN(CCCC)C(=O)CN1C[C@H](c2cc(OC)c3c(c2)OCO3)[C@@H](C(=O)O)[C@@H]1CC(C)(C)CCC` [ABT-546], the area under the curve (AUC) in series [5] turned out to be 3270 ng·h/mL. In series [10], the bioavailability is 47.7%.
